Screening data: PubChem, several laboratories
TCR-CD3 inh: inhibitors of human TCR-CD3 interaction | AID 651800 | actives 0.37% (n = 360,000) | inhibition, % at 9.4 µM | TAMRA-labeled TCR probe fluorescence, biochemical;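 also: recombinant mutant TCR 2C K166C tagged with TAMRA read by polarization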
SIAE primary: inhibitors of human sialic acid acetylesterase SIAE | SIAE FP-Rh probe binding, fluorescence polarization | Q9HAT2 | inhibition, % at 9.66 µM | actives 0.69% (n = 370,000);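 active = inhibition above a cutoff: mean of compounds within the control limits plus 3 SD of those, cut at about 17% in these data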
mABHD4 FP: inhibitors of mouse ABHD4; AID 720543; actives 0.54% (n = 370,000); purified mABHD4, FP-Rh probe fluorescence polarization; Q8VD66; inhibition, % at 8.92 µM;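 active = inhibition exceeding the mean over every tested compound plus 3 SD, cut at about 30% in these data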
Target sequence (Q8VD66 whole entry, looked up): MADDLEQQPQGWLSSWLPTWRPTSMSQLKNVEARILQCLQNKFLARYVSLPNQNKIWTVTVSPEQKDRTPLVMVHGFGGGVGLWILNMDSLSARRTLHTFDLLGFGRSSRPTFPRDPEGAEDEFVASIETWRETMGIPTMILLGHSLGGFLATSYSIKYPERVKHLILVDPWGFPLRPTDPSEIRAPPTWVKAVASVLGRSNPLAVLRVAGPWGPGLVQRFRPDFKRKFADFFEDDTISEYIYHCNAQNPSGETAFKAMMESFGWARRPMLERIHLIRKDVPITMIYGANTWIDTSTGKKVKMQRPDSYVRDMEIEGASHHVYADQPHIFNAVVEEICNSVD
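Assay system: mABHD4 protein; medium: HEPES pH 7.0, NaCl, Pluronic buffer; dosing: 8.92 µM, single dose; schedule: 45 min + 60 min at 25 °C; signal: FP readout, ex 525 nm / em 598 nm; read-out: normalized percent inhibition of probe labeling; repeats: single replicate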
PRMT1 FP inh: inhibitors of human PRMT1. Q99873. recombinant PRMT1, activity-based probe fluorescence polarization. inhibition, % at 2.79 µM. actives 1.3% (n = 370,000);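 active = inhibition above about 21% made by adding two undisclosed values, limit read from the data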
ATG4B inhibitor: ATG4B (human) cysteine protease inhibition. Q9Y4P1. ATG4B cleavage of LC3-PLA2, NBD-HPC fluorescence, 1 h. inhibition, % at 8.33 µM. actives 0.51% (n = 340,000); in the data active = inhibition above about 40%
Target sequence (Q9Y4P1 whole entry, looked up): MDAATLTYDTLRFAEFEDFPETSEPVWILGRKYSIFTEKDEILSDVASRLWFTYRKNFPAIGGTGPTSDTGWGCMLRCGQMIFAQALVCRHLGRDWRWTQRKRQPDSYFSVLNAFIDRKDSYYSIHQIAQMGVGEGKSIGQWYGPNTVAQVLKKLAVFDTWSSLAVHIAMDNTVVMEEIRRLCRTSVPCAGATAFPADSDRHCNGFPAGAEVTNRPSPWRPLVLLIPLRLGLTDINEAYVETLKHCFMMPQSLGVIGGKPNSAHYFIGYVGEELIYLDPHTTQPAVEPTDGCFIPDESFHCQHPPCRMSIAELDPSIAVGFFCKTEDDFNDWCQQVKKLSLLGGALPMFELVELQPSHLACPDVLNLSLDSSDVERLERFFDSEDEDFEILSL
HTRA1 inhibitor: blocks human HTRA1 serine peptidase; Q92743; actives 0.5% (n = 340,000); inhibition, % at 5.96 µM; recombinant HTRA1, FP-rhodamine activity-based probe, fluorescence polarization; in the data active = inhibition above about 36%
HTRA1 inh conf: HTRA1 (human) inhibition, confirmation | shares compounds with HTRA1 inhibitor | recombinant HTRA1, FP-rhodamine activity-based probe, fluorescence polarization | inhibition, % at 5.96 µM | actives 66% (n = 1,600);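 active = mean inhibition over three repeats above a set limit taken from the earlier primary screen, cut at about 37% in these data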;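 also: inhibitors block probe binding so polarization drops and inhibition rises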
BSA probe FL: interferes with TAMRA-BSA probe, flagging TCR-CD3 hits; inhibition, % at 9.4 µM; actives 10% (n = 1,200); AID 652035; shares compounds with TCR-CD3 inh; TAMRA-labeled BSA probe fluorescence counterscreen; in the data active = inhibition above about 23%
TCR-CD3 conf: TCR-CD3 interaction inhibition, confirmation. shares compounds with TCR-CD3 inh. TAMRA-labeled TCR probe fluorescence binding assay. inhibition, % at 9.4 µM. actives 48% (n = 1,200). AID 652036
PRMT1 inh conf: confirmation of human PRMT1 inhibitors. shares compounds with PRMT1 FP inh. recombinant His-PRMT1, activity-based probe fluorescence polarization. inhibition, % at 2.79 µM. actives 42% (n = 3,300). AID 687036;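 active = mean inhibition across replicates above the hit cutoff derived for the earlier primary screen, cut at about 22% in these data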
mABHD4 conf: confirmation of mouse ABHD4 inhibitors. shares compounds with mABHD4 FP. purified mABHD4, FP-Rh probe fluorescence polarization. inhibition, % at 8.92 µM. actives 55% (n = 1,800);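 active = mean inhibition across replicates above the hit cutoff set in the primary screen, cut at about 30% in these data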
Large screens that a line does not name were inactive (follow-up assays come after a bar, where shown); ! = a repeat was not active. Only some compounds are listed: those with a hit (about 2.9% of all), similar ones and a draw of the others. Rule as the data show it, unless noted: active = inhibition above about 19%; inactive = the rest.

COc1ccc(N2CCN(CCCNC(=O)C3CCC(CNc4nc(=S)[nH]c5ccccc45)CC3)CC2)cc1 (centres undefined)	none
O=C(NCc1ccccn1)C1Nc2ccc(C(F)(F)F)cc2C2C=CCC12 (centres undefined)	mABHD4 FP 32, HTRA1 inhibitor 45 | HTRA1 inh conf inactive | mABHD4 conf inactive
O=[N+]([O-])c1ccc(N=Nc2c(Cl)cc(O)cc2Cl)cc1	SIAE primary 26, mABHD4 FP 77, HTRA1 inhibitor 67 | HTRA1 inh conf 73 | mABHD4 conf 85
CCCCCCC12C(=Cc3cc4c(cc31)OCCO4)c1cc(OC)c(OC)cc1C(CC(=O)NCc1ccccc1)N2C(=O)OC (centres undefined)	none (no result: ATG4B inhibitor, HTRA1 inhibitor)
COC(=O)CCC(=O)OC1(C)C(=O)C2=CN(CCc3c[nH]c4ccccc34)C(c3ccc(OC)cc3)=CC2=C(Br)C1=O (centres undefined)	none (no result: TCR-CD3 inh, SIAE primary, mABHD4 FP, PRMT1 FP inh)
CC(C)N(CCn1c(SCC(=O)N2CC(=O)Nc3ccccc32)nc2ccccc2c1=O)C(C)C	none
O=C1C(Cl)=C(NC(=O)c2ccccc2)C(=O)C(Cl)=C1NC(=O)c1ccccc1	mABHD4 FP 64, PRMT1 FP inh 96, HTRA1 inhibitor 37 | HTRA1 inh conf inactive | mABHD4 conf 71
COc1cccc(NC(=O)Cc2cn(C)c3ccccc23)c1	none
CN(C)c1ccc(NC2=C(Cl)C(=O)c3ccccc3C2=O)cc1	mABHD4 FP 43, HTRA1 inhibitor 63 | HTRA1 inh conf 58 | mABHD4 conf 54
Oc1cccc(C=NCc2ccccc2)c1O	TCR-CD3 inh 29, SIAE primary 18, mABHD4 FP 45, PRMT1 FP inh 36, HTRA1 inhibitor 55 | HTRA1 inh conf 62 | mABHD4 conf 43
CCN(CC)c1ccc(N=Cc2ccc(N(CC)CC)cc2O)cc1	mABHD4 FP 39, PRMT1 FP inh 24, HTRA1 inhibitor 65 | HTRA1 inh conf inactive | mABHD4 conf inactive
COc1cc(NCCCC(C)N)c2ncccc2c1 (centres undefined)	TCR-CD3 inh 62, SIAE primary 44, mABHD4 FP 47, HTRA1 inhibitor 62 | HTRA1 inh conf inactive | BSA probe FL inactive | TCR-CD3 conf inactive | mABHD4 conf inactive
O=C(O)[C@H]1CCCC[C@H]1C(=O)Nc1ccc(Nc2ccccc2)cc1	mABHD4 FP 42, HTRA1 inhibitor 67 | HTRA1 inh conf inactive | mABHD4 conf inactive
NC(=NCCCCCCN=C(N)/N=C(\N)Nc1ccc(Cl)cc1)/N=C(\N)Nc1ccc(Cl)cc1	mABHD4 FP 46!, HTRA1 inhibitor 42! | HTRA1 inh conf 45 | mABHD4 conf 40
Cc1c[nH]c2cccc(-c3cccc4ccccc34)c12	none (no result: TCR-CD3 inh, ATG4B inhibitor, HTRA1 inhibitor)
Cc1ccc(Cn2cc(/C=N/Nc3ccc([N+](=O)[O-])cn3)c3ccccc32)cc1	none
CCOC(=O)[C@]12CCCCC/C=C\1N(CCc1ccc(Cl)cc1)C(=O)[C@H]2CC(=O)N1CCOCC1	none (no result: TCR-CD3 inh, ATG4B inhibitor, HTRA1 inhibitor)
Cc1ccc(-n2c(C)cc(C(=O)NS(=O)(=O)c3ccc(C)cc3)c2C)cc1	none
Cc1ccc(Cn2cc(CN3[C@H](Cc4ccccc4)COc4cc(Br)ccc4S3(=O)=O)nn2)cc1	none (no result: TCR-CD3 inh, ATG4B inhibitor, HTRA1 inhibitor)
O=C(/C=C\c1ccco1)NC(=S)Nc1ccccc1O	none
O=C(O)c1ccc(Nc2nc3ccccc3nc2NS(=O)(=O)c2ccc(F)cc2)cc1	none
Cc1ccnc(Nc2nc(-c3ccc(O)c(O)c3)cs2)c1	mABHD4 FP 42, HTRA1 inhibitor 74 | HTRA1 inh conf 85 | mABHD4 conf 47
COc1ccc(C(=O)C(=NN)c2ccccc2)cc1	none (no result: ATG4B inhibitor)
N#CCC[C@@H]1CC[C@]2(CCCN(C(=O)C3CCCC3)C2)O1	none (no result: TCR-CD3 inh, ATG4B inhibitor, HTRA1 inhibitor)
CC(C1SC(=S)NC1=O)C1SC(=S)NC1=O (centres undefined)	mABHD4 FP 46, PRMT1 FP inh 89, HTRA1 inhibitor 60 (no result: ATG4B inhibitor) | HTRA1 inh conf 47 | PRMT1 inh conf 51 | mABHD4 conf inactive
Cc1c(Br)c(=O)oc2c(Br)c(O)c(O)cc12	TCR-CD3 inh 25, mABHD4 FP 51, PRMT1 FP inh 29, HTRA1 inhibitor 64 | HTRA1 inh conf 83 | BSA probe FL inactive | TCR-CD3 conf inactive | PRMT1 inh conf 35 | mABHD4 conf 53
Cc1cc(SCC(=O)c2ccc(O)c(O)c2)nc2ccccc12	TCR-CD3 inh 29, mABHD4 FP 39, PRMT1 FP inh 24, HTRA1 inhibitor 54 | HTRA1 inh conf 69 | BSA probe FL inactive | TCR-CD3 conf 24 | mABHD4 conf inactive
COC(=O)[C@]12C[C@H](CC(=O)NCc3cccs3)C(=O)N(Cc3ccc(Cl)cc3Cl)C1=C[C@H](COCc1ccccc1)O[C@@H]2C	none (no result: TCR-CD3 inh, ATG4B inhibitor, HTRA1 inhibitor)
FC(F)(F)c1ccc2c(c1)C1C=CCC1C(c1ccncc1)N2 (centres undefined)	mABHD4 FP 39, HTRA1 inhibitor 52 | HTRA1 inh conf 59 | mABHD4 conf inactive
COc1ccc(OC)c(Nc2ccc(C(=O)O)cc2[N+](=O)[O-])c1	none
O=c1ccc2[n+]([O-])c3ccc(O)cc3oc-2c1	mABHD4 FP active, PRMT1 FP inh 119, HTRA1 inhibitor 141 (no result: TCR-CD3 inh, SIAE primary) | HTRA1 inh conf active | PRMT1 inh conf 69 | mABHD4 conf active
O=C(Nc1ccc(N2CCCCC2)c(Cl)c1)c1ccc(N2CCOCC2)c([N+](=O)[O-])c1	none
CC#CCCCC(=O)Nc1ccc(C(=O)O)cc1	none
O=[N+]([O-])c1cc2no[n+]([O-])c2cc1N1CCCCC1	mABHD4 FP 55, HTRA1 inhibitor 77 | HTRA1 inh conf inactive | mABHD4 conf 51
O=C(CSc1n[nH]c(-c2ccccc2)n1)c1ccc(O)c(O)c1	mABHD4 FP 34, HTRA1 inhibitor 72 | HTRA1 inh conf 66 | mABHD4 conf inactive
O=c1cc2oc3cc(O)c(O)cc3c(-c3ccccc3[N+](=O)[O-])c-2cc1O	TCR-CD3 inh 101, mABHD4 FP 53, HTRA1 inhibitor 59 | HTRA1 inh conf 68 | BSA probe FL inactive | TCR-CD3 conf 83 | mABHD4 conf 55
CN(C1=C(NC(=O)c2ccc(Cl)cc2)C(=O)c2ccccc2C1=O)c1ccccc1	mABHD4 FP 56, HTRA1 inhibitor 73 | HTRA1 inh conf 65 | mABHD4 conf 71
